# Data taken from ChEMBL document CHEMBL1148398, “Design, synthesis, and biological evaluation of thio-containing compounds with serum HDL-cholesterol-elevating properties” (2004).
# Legend:
# Format in all cases: functional
# [1] = tested on: Rattus norvegicus; test: Percent change in triglycerides following oral administration of compound in normal chow-fed rats at 100 mg/kg/day for 4 days
# How it was run: (§1)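 Chow-fed male Sprague–Dawley CD rats, 60–80 g, gavaged 100 mg/kg/day for 4 days in 1.3% Tween 80/0.25% CMC. Fasted overnight, bled 24 h after the last dose. Total cholesterol and glycerol-blanked triglycerides read enzymatically; lipoproteins by FPLC with cholesterol per fraction. % change versus control; six per group, p < 0.05.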
# [2] = tested on: Rattus norvegicus; test: Percent change in triglycerides in hypercholesterolemic rats at a dose of 100 mg/kg/day for 8 days
# [3] = tested on: Rattus norvegicus; test: Percent change in low-density lipoprotein cholesterol following oral administration of compound in normal chow-fed rats at 100 mg/kg/day for 4 days; how it was run: as §1
# [4] = tested on: Rattus norvegicus; test: Percent change in very low-density lipoprotein cholesterol following oral administration of compound in normal chow-fed rats at 100 mg/kg/day for 4 days; how it was run: as §1
# [5] = tested on: Rattus norvegicus; test: Percent change in high-density lipoprotein cholesterol following oral administration of compound in normal chow-fed rats at 100 mg/kg/day for 4 days; how it was run: as §1
# [6] = tested on: Rattus norvegicus; test: Percent change in total plasma cholesterol in hypercholesterolemic rats dosed at 100 mg/kg/day for 8 days
# [7] = tested on: Rattus norvegicus; test: Percent change in total plasma cholesterol following oral administration of compound in normal chow-fed rats at 100 mg/kg/day for 4 days; how it was run: as §1
# [8] = tested on: Rattus norvegicus; test: Percent change in high-density lipoprotein cholesterol in hypercholesterolemic rats dosed at 100 mg/kg/day for 8 days
structure (smiles),measurement,setting,value
CCN1CC(=O)N(c2c(C)cccc2C)C1=S,Change,[1],-12.8%
same,Change,[2],-23%
same,Change,[3],43.8%
same,Change,[4],13%
same,Change,[5],93.6%
same,Change,[6],-28%
same,Change,[7],106.7%
same,Change,[8],181%
Cc1ccc(Cl)cc1N1C(=O)CON(C)C1=S,Change,[1],-26.2%
same,Change,[2],-10%
same,Change,[3],29.9%
same,Change,[4],23.1%
same,Change,[5],83.5%
same,Change,[6],5.7%
same,Change,[7],85.7%
same,Change,[8],236%
CCc1cccc(C)c1N1C(=O)CN(CC)C1=S,Change,[1],-8.2%
same,Change,[2],-10%
same,Change,[3],-6.5%
same,Change,[4],-29.2%
same,Change,[5],61.9%
same,Change,[6],-19%
same,Change,[7],52.8%
same,Change,[8],112%
CN1OCC(=O)N(c2ccc(Oc3ccccc3)cc2)C1=S,Change,[1],-20.5%
same,Change,[2],-43%
same,Change,[3],-20.5%
same,Change,[4],-9.1%
same,Change,[5],0%
same,Change,[6],-25%
same,Change,[7],-13%
same,Change,[8],102%
CCN1CCC(=O)N(c2ccccc2C(C)C)C1=S,Change,[1],-12.4%
same,Change,[2],-31%
same,Change,[3],9.8%
same,Change,[4],35.2%
same,Change,[5],67.8%
same,Change,[6],44%
same,Change,[7],59.2%
same,Change,[8],108%
CCN1CC(=O)N(c2ccccc2C)C1=S,Change,[1],-25%
same,Change,[2],38%
same,Change,[3],18.7%
same,Change,[4],0%
same,Change,[5],54.3%
same,Change,[6],76.5%
same,Change,[7],52.1%
same,Change,[8],164%
CCN1C(=O)C(=O)N(c2c(C)cccc2C)C1=S,Change,[1],-32.8%
same,Change,[2],-48%
same,Change,[3],73.2%
same,Change,[4],409.7%
same,Change,[5],114.4%
same,Change,[6],-21%
same,Change,[7],138.2%
same,Change,[8],186%
Cc1cc(Cl)ccc1N1C(=O)CON(C)C1=S,Change,[1],-4.3%
same,Change,[2],-38%
same,Change,[3],20.8%
same,Change,[4],114.7%
same,Change,[5],53.4%
same,Change,[6],4%
same,Change,[7],51.4%
same,Change,[8],221%
CCN1CC(=O)N(c2ccccc2C(F)(F)F)C1=S,Change,[1],-6.3%
same,Change,[2],35%
same,Change,[3],-13.3%
same,Change,[4],52.6%
same,Change,[5],103.5%
same,Change,[6],18%
same,Change,[7],67.2%
same,Change,[8],116%
CON1CC(=O)N(c2cc(Cl)ccc2C)C1=S,Change,[1],-10.8%
same,Change,[2],-62%
same,Change,[3],87.5%
same,Change,[4],249.5%
same,Change,[5],102.4%
same,Change,[6],41%
same,Change,[7],134.4%
same,Change,[8],160%
CN1OCC(=O)N(c2ccc(C(C)(C)C)cc2)C1=S,Change,[1],-24.6%
same,Change,[2],-51%
same,Change,[3],2.6%
same,Change,[4],176.5%
same,Change,[5],61.6%
same,Change,[6],2%
same,Change,[7],62%
same,Change,[8],170%
CCN1C(=S)N(CC(C)C)C(=O)C1c1ccccc1 (configuration not stated),Change,[1],-1.6%
same,Change,[2],92%
same,Change,[3],-9.3%
same,Change,[4],33.3%
same,Change,[5],-3.1%
same,Change,[6],7%
same,Change,[7],-8.4%
same,Change,[8],156%
CC(C)c1ccccc1N1C(=O)CON(C)C1=S,Change,[1],-52.7%
same,Change,[2],-16%
same,Change,[3],32.1%
same,Change,[4],-8.3%
same,Change,[5],98.2%
same,Change,[6],0%
same,Change,[7],92.4%
same,Change,[8],95%
CCN1CCC(=O)N(c2ccccc2F)C1=S,Change,[1],-4%
same,Change,[2],-26%
same,Change,[3],-4%
same,Change,[4],20.1%
same,Change,[5],55.3%
same,Change,[6],21%
same,Change,[7],48.7%
same,Change,[8],72%
